Source: ChEMBL document CHEMBL5647699, “Discovery of a chemical probe for PRDM9” (Nat Commun, 2019)
Active and inactive are the calls of the source. The calls are words filed in the database; no cut-off is given here.

How the values were obtained:
[1] = biological target: Histone-lysine N-methyltransferase PRDM7 (Homo sapiens) (UniProt Q9NQW5); assay: Inhibition of PRDM7 (unknown origin) using biotin-tagged Histone H3 (1 to 25) and 3H-SAM as substrate incubated for 90 mins by topcount plate reader analysis
[2] = biological target: Histone-lysine N-methyltransferase PRDM9 (Homo sapiens) (UniProt Q9NQV7); assay: Inhibition of PRDM9 (unknown origin) at 1 to 10 uM; details: dose 1-10 µM
Sequence of Histone-lysine N-methyltransferase PRDM9 (Homo sapiens) (Q9NQV7 whole entry): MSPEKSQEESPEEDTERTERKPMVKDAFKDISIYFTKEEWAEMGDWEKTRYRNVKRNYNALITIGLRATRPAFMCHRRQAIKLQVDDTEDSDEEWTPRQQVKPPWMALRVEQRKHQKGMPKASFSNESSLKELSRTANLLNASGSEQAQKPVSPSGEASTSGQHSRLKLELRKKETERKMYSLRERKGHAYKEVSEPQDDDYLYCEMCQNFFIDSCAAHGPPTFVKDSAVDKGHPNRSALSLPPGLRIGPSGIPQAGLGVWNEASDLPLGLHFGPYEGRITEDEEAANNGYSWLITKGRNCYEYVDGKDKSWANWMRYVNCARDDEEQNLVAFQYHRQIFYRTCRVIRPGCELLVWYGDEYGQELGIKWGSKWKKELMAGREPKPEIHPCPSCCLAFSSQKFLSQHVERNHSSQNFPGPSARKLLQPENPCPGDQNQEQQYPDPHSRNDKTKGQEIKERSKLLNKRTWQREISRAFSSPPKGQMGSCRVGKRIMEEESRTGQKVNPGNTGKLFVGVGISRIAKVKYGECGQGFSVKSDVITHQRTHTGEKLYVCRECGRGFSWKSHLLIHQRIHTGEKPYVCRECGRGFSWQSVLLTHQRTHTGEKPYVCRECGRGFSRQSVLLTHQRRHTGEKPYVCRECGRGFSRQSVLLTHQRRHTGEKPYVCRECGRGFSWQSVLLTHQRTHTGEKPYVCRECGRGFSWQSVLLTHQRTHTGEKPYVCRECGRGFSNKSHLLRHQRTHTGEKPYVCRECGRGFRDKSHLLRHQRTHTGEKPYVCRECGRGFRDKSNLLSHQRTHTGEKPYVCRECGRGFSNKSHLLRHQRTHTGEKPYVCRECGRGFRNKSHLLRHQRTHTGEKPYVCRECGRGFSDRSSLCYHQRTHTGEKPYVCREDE

[3] = biological target: Histone-lysine N-methyltransferase EHMT2 (Homo sapiens) (UniProt Q96KQ7); assay: Inhibition of G9a (unknown origin) at 1 to 10 uM; details: dose 1-10 µM
[4] = biological target: Histone-lysine N-methyltransferase EHMT1 (Homo sapiens) (UniProt Q9H9B1); assay: Inhibition of EHMT1 (unknown origin) at 1 to 10 uM; details: dose 1-10 µM
[5] = biological target: Histone-lysine N-methyltransferase SUV39H1 (Homo sapiens) (UniProt O43463); assay: Inhibition of SUV39H1 (unknown origin) at 1 to 10 uM; details: dose 1-10 µM
[6] = biological target: Histone-lysine N-methyltransferase SUV39H2 (Homo sapiens) (UniProt Q9H5I1); assay: Inhibition of SUV39H2 (unknown origin) at 1 to 10 uM; details: dose 1-10 µM
[7] = biological target: Histone-lysine N-methyltransferase SETDB1 (Homo sapiens) (UniProt Q15047); assay: Inhibition of SETDB1 (unknown origin) at 1 to 10 uM; details: dose 1-10 µM
[8] = biological target: Histone-lysine N-methyltransferase SETD7 (Homo sapiens) (UniProt Q8WTS6); assay: Inhibition of SETD7 (unknown origin) at 1 to 10 uM; details: dose 1-10 µM
[9] = biological target: N-lysine methyltransferase KMT5A (Homo sapiens) (UniProt Q9NQR1); assay: Inhibition of SETD8 (unknown origin) at 1 to 10 uM; details: dose 1-10 µM
[10] = biological target: Protein arginine N-methyltransferase 1 (Homo sapiens) (UniProt Q99873); assay: Inhibition of PRMT1 (unknown origin) at 1 to 10 uM; details: dose 1-10 µM
[11] = biological target: Protein arginine N-methyltransferase 3 (Homo sapiens) (UniProt O60678); assay: Inhibition of PRMT3 (unknown origin) at 1 to 10 uM; details: dose 1-10 µM
[12] = biological target: Histone-arginine methyltransferase CARM1 (Homo sapiens) (UniProt Q86X55); assay: Inhibition of PRMT4 (unknown origin) at 1 to 10 uM; details: dose 1-10 µM
[13] = biological target: Protein arginine N-methyltransferase 5 (Homo sapiens) (UniProt O14744); assay: Inhibition of PRMT5 (unknown origin) at 1 to 10 uM; details: dose 1-10 µM
[14] = biological target: Histone-lysine N-methyltransferase 2C (Homo sapiens) (UniProt Q8NEZ4); assay: Inhibition of MLL3 (unknown origin) at 1 to 10 uM; details: dose 1-10 µM
[15] = biological target: Protein arginine N-methyltransferase 6 (Homo sapiens) (UniProt Q96LA8); assay: Inhibition of PRMT6 (unknown origin) at 1 to 10 uM; details: dose 1-10 µM
[16] = biological target: Protein arginine N-methyltransferase 7 (Homo sapiens) (UniProt Q9NVM4); assay: Inhibition of PRMT7 (unknown origin) at 1 to 10 uM; details: dose 1-10 µM
[17] = biological target: Protein arginine N-methyltransferase 8 (Homo sapiens) (UniProt Q9NR22); assay: Inhibition of PRMT8 (unknown origin) at 1 to 10 uM; details: dose 1-10 µM
[18] = biological target: Protein arginine N-methyltransferase 9 (Homo sapiens) (UniProt Q6P2P2); assay: Inhibition of PRMT9 (unknown origin) at 1 to 10 uM; details: dose 1-10 µM
[19] = biological target: Histone-lysine N-methyltransferase 2A (Homo sapiens) (UniProt Q03164); assay: Inhibition of MLL1 (unknown origin) at 1 to 10 uM; details: dose 1-10 µM
Homo sapiens = species: Homo sapiens; assay: Inhibition of PRC2 (unknown origin) at 1 to 10 uM; details: dose 1-10 µM
[20] = biological target: Histone-lysine N-methyltransferase SETD2 (Homo sapiens) (UniProt Q9BYW2); assay: Inhibition of SETD2 (unknown origin) at 1 to 10 uM; details: dose 1-10 µM
Sequence of Histone-lysine N-methyltransferase SETD2 (Homo sapiens) (Q9BYW2 whole entry): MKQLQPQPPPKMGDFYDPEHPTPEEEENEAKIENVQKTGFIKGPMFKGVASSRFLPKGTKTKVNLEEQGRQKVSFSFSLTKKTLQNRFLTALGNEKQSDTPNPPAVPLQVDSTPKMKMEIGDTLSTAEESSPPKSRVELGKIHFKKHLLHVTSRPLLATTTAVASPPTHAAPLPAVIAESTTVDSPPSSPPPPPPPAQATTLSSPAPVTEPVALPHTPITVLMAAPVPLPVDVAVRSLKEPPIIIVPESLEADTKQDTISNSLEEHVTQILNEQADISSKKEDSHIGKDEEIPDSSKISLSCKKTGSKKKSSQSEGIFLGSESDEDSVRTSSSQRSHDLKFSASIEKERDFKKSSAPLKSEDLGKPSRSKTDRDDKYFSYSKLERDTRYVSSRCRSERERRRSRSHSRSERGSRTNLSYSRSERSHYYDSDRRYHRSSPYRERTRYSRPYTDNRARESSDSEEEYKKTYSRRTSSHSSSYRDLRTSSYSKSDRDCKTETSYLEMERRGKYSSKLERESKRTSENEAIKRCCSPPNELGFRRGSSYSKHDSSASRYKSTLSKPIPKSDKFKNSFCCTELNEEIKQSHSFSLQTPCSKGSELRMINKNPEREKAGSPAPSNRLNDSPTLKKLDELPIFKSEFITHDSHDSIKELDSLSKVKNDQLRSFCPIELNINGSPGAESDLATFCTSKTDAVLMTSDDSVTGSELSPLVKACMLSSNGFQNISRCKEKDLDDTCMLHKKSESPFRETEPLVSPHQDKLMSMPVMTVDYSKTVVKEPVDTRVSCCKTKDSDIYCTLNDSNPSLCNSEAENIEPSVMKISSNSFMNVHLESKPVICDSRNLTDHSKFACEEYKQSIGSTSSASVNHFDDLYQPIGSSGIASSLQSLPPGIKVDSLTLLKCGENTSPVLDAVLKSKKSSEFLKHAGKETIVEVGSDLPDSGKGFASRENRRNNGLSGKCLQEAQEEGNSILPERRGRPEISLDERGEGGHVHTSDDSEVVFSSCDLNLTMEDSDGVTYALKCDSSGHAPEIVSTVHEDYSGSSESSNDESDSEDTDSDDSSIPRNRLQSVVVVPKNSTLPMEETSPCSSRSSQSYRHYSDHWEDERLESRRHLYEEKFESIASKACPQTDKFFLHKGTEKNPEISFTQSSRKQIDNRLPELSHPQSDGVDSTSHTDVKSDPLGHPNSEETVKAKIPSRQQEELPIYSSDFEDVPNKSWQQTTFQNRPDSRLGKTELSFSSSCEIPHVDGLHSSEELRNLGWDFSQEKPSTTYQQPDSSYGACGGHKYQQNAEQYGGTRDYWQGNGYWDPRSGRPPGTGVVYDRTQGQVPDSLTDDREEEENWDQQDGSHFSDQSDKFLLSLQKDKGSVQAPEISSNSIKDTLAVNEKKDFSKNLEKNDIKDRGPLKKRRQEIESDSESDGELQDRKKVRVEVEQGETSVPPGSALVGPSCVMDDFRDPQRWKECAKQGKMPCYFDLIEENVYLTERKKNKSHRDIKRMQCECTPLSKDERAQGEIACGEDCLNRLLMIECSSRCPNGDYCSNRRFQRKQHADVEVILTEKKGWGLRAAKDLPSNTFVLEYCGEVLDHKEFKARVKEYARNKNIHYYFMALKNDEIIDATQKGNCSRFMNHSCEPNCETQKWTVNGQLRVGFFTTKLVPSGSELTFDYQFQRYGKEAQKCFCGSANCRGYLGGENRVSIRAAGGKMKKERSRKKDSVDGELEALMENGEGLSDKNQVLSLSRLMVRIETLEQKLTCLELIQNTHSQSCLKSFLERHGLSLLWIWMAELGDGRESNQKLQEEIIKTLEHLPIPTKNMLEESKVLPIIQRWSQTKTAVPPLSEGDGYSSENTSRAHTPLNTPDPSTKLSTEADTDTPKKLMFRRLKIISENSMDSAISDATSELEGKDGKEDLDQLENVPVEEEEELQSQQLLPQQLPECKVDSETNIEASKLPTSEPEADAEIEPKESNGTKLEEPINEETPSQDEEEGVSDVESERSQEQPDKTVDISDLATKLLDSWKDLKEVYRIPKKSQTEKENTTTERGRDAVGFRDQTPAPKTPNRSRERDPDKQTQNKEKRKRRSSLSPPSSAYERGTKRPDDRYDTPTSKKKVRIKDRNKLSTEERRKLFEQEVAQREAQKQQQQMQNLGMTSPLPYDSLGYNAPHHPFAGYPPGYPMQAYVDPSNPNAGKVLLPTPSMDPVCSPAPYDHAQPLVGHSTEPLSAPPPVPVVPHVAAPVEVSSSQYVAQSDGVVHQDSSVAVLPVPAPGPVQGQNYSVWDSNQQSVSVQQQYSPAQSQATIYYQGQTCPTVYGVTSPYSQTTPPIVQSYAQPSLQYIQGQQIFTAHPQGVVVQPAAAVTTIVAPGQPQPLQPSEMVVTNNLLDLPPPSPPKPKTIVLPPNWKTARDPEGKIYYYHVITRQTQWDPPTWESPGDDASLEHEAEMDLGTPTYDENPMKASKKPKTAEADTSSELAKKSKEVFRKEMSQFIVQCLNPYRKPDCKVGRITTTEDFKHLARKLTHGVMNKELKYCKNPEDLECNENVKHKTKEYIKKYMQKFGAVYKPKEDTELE

[21] = biological target: Histone-lysine N-methyltransferase KMT5B (Homo sapiens) (UniProt Q4FZB7); assay: Inhibition of SUV420H1 (unknown origin) at 1 to 10 uM; details: dose 1-10 µM
[22] = biological target: Histone-lysine N-methyltransferase KMT5C (Homo sapiens) (UniProt Q86Y97); assay: Inhibition of SUV420H2 (unknown origin) at 1 to 10 uM; details: dose 1-10 µM
[23] = biological target: N-lysine methyltransferase SMYD2 (Homo sapiens) (UniProt Q9NRG4); assay: Inhibition of SMYD2 (unknown origin) at 1 to 10 uM; details: dose 1-10 µM
[24] = biological target: Histone-lysine N-methyltransferase SMYD3 (Homo sapiens) (UniProt Q9H7B4); assay: Inhibition of SMYD3 (unknown origin) at 1 to 10 uM; details: dose 1-10 µM
[25] = biological target: RNA 5'-monophosphate methyltransferase (Homo sapiens) (UniProt Q7Z5W3); assay: Inhibition of BCDIN3D (unknown origin) at 1 to 10 uM; details: dose 1-10 µM
[26] = biological target: DNA (cytosine-5)-methyltransferase 1 (Homo sapiens) (UniProt P26358); assay: Inhibition of DNMT1 (unknown origin) at 1 to 10 uM; details: dose 1-10 µM
[27] = biological target: DNMT3A2/3L complex (Homo sapiens) (UniProt Q9Y6K1+Q9UJW3); assay: Inhibition of DNMT3A/DNMT3L (unknown origin) at 1 to 10 uM; assay type: protein-complex assay; details: dose 1-10 µM
[28] = biological target: DNMT3B-DNMT3L complex (Homo sapiens) (UniProt Q9UBC3+Q9UJW3); assay: Inhibition of DNMT3B/DNMT3L (unknown origin) at 1 to 10 uM; assay type: protein-complex assay; details: dose 1-10 µM
[29] = biological target: Histone-lysine N-methyltransferase, H3 lysine-79 specific (Homo sapiens) (UniProt Q8TEK3); assay: Inhibition of DOT1L (unknown origin) at 1 to 10 uM; details: dose 1-10 µM
[30] = biological target: Histone-lysine N-methyltransferase ASH1L (Homo sapiens) (UniProt Q9NR48); assay: Inhibition of ASH1L (unknown origin) at 1 to 10 uM; details: dose 1-10 µM
[31] = biological target: Histone-lysine N-methyltransferase, H3 lysine-36 specific (Homo sapiens) (UniProt Q96L73); assay: Inhibition of NSD1 (unknown origin) at 1 to 10 uM; details: dose 1-10 µM
[32] = biological target: Histone-lysine N-methyltransferase NSD2 (Homo sapiens) (UniProt O96028); assay: Inhibition of NSD2 (unknown origin) at 1 to 10 uM; details: dose 1-10 µM
[33] = biological target: Histone-lysine N-methyltransferase NSD3 (Homo sapiens) (UniProt Q9BZ95); assay: Inhibition of NSD3 (unknown origin) at 1 to 10 uM; details: dose 1-10 µM
Sequence of Histone-lysine N-methyltransferase NSD3 (Homo sapiens) (Q9BZ95 whole entry): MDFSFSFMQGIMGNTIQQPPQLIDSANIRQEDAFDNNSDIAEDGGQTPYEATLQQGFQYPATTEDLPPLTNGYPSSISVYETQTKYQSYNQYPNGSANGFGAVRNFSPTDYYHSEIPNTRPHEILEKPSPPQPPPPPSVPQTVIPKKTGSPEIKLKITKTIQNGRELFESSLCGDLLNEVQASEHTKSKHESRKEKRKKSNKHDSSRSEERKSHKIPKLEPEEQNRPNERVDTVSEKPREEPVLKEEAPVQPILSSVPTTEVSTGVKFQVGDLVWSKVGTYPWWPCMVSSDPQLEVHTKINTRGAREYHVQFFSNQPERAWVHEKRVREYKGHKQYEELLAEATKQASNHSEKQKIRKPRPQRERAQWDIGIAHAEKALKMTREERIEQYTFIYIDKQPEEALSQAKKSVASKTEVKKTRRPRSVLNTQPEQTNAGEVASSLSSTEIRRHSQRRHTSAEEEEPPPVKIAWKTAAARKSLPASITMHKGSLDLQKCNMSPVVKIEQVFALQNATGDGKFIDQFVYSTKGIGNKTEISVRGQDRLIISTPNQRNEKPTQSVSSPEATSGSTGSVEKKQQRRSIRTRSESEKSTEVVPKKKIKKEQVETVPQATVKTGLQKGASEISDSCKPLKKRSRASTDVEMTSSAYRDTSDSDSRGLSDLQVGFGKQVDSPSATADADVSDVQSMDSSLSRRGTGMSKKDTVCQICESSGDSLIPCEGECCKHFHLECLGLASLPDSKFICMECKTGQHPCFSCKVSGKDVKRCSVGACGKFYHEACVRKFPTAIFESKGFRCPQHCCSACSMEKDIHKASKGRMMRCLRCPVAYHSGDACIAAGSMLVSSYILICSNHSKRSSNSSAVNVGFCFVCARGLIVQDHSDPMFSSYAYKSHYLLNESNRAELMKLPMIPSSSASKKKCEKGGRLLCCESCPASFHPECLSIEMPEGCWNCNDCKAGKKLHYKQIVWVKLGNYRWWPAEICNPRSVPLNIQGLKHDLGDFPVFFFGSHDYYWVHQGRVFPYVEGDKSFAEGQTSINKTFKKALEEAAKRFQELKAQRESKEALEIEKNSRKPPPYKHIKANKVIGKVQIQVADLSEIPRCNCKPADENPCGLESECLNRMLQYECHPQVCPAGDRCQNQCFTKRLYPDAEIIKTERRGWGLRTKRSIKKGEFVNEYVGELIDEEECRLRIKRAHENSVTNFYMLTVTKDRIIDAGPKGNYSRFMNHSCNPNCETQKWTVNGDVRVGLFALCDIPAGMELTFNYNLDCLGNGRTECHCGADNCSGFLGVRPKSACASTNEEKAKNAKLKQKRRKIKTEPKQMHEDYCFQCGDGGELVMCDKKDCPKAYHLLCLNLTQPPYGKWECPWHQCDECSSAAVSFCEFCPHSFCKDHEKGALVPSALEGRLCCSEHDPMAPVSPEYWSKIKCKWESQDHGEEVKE

SK-MM-2 = assay: Cytotoxicity against human SK-MM-2 cells at upto 30 uM measured for 3 to 6 days by celltiter glo assay; assay type: functional, cell-based; details: time 3-6 day
[34] = biological target: Histone-lysine N-methyltransferase PRDM9 (Homo sapiens) (UniProt Q9NQV7); assay: Inhibition of FLAG tagged PRDM9 transfected in HEK293T cells assessed as inhibition of trimethylation H3K4 at 10 uM measured after 20 hrs by Western blot analysis; assay type: cell-based
HEK-293T [35] = assay: Cytotoxicity against HEK293T cells at 3 uM measured after 24 hrs by IncuCyte zoom live-cell imaging analysis; assay type: toxicity, cell-based; details: human
How it was run: (§1)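 HEK293T cells seeded, treated next day with compound for 1 day; cell number counted by live-cell imaging after Vybrant DyeCycle Green staining; mean ± sd, n = 3.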

HEK-293T [36] = assay: Cytotoxicity against HEK293T cells at 10 uM measured after 24 hrs by IncuCyte zoom live-cell imaging analysis; assay type: toxicity, cell-based; details: human; how it was run: as §1
HEK-293T [37] = assay: Cytotoxicity against HEK293T cells at 3 uM measured after 4 days by IncuCyte zoom live-cell imaging analysis; assay type: toxicity, cell-based; details: human, 96 h, time 4 day
HEK-293T [38] = assay: Cytotoxicity against HEK293T cells at 10 uM measured after 4 days by IncuCyte zoom live-cell imaging analysis; assay type: toxicity, cell-based; details: human, 96 h, time 4 day
RPMI-8226 = assay: Cytotoxicity against human RPMI-8226 cells at upto 30 uM measured for 3 to 6 days by celltiter glo assay; assay type: functional, cell-based; details: time 3-6 day
CAL-85-1 = assay: Cytotoxicity against human CAL-85-1 cells at upto 30 uM measured for 3 to 6 days by celltiter glo assay; assay type: functional, cell-based; details: time 3-6 day
HCC1806 = assay: Cytotoxicity against human HCC1806 cells at upto 30 uM measured for 3 to 6 days by celltiter glo assay; assay type: functional, cell-based; details: time 3-6 day
MDA-MB-436 = assay: Cytotoxicity against human MDA-MB-436 cells at upto 30 uM measured for 3 to 6 days by celltiter glo assay; assay type: functional, cell-based; details: time 3-6 day
HCC1143 = assay: Cytotoxicity against human HCC1143 cells at upto 30 uM measured for 3 to 6 days by celltiter glo assay; assay type: functional, cell-based; details: time 3-6 day
Spermatocyte [39] = assay: Induction of meiotic defect in wild type mouse spermatocyte assessed as non homologous synapsis by SYCP1/SYCP3 staining based immunofluorescence assay; assay type: functional, cell-based
Spermatocyte [40] = assay: Induction of meiotic defect in wild type mouse spermatocyte assessed as effect on paring of chromosomal homolog by SYCP1/SYCP3 staining based immunofluorescence assay; assay type: functional, cell-based

inhibition [1]: inactive
inhibition [2]: inactive
inhibition [3]: inactive
inhibition [4]: inactive
inhibition [5]: inactive
inhibition [6]: inactive
inhibition [7]: inactive
inhibition [8]: inactive
inhibition [9]: inactive
inhibition [10]: inactive
inhibition [11]: inactive
inhibition [12]: inactive
inhibition [13]: inactive
inhibition [14]: inactive
inhibition [15]: inactive
inhibition [16]: inactive
inhibition [17]: inactive
inhibition [18]: inactive
inhibition [19]: inactive
inhibition (Homo sapiens): inactive
inhibition [20]: inactive
inhibition [21]: inactive
inhibition [22]: inactive
inhibition [23]: inactive
inhibition [24]: inactive
inhibition [25]: inactive
inhibition [26]: inactive
inhibition [27]: inactive
inhibition [28]: inactive
inhibition [29]: inactive
inhibition [30]: inactive
inhibition [31]: inactive
inhibition [32]: inactive
inhibition [33]: inactive
inhibition [34]: inactive
Compound: COc1cc(OC)cc(-c2noc(N3CCN(C)C4(CCN(c5ccccc5)CC4)C3)n2)c1
Activity (SK-MM-2): inactive
Activity (HEK-293T [35]): Non-Toxic
Activity (HEK-293T [36]): Toxic
Activity (HEK-293T [37]): Non-Toxic
Activity (HEK-293T [38]): Toxic
Activity (RPMI-8226): inactive
Activity (CAL-85-1): inactive
Activity (HCC1806): inactive
Activity (MDA-MB-436): inactive
Activity (HCC1143): inactive
Activity (Spermatocyte [39]): inactive
Activity (Spermatocyte [40]): inactive
